Hits are enriched below; roughly 2.8% of the tested compounds scored in any of these assays.
NPY-Y1 antag – NPY-Y1 (human) receptor antagonism; P25929; HEK293-CNG Y1 cells, membrane potential fluorescence; NPY at EC95, then isoproterenol; inhibition, % at 3.6 µM; hit rate 1% among 200,000; AID 1040;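 active = inhibition above the campaign mean inhibition of all tested compounds plus 3 SD, cut at about 20% in these data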;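 also: 0% = DMSO wells given NPY plus isoproterenol and 100% = isoproterenol alone without NPY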
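Material: HEK293 cells co-expressing NPY Y1 receptor and cyclic-nucleotide gated channel. Timing: compound incubation 1 h at room temperature, readout 45 min post-stimulation. Signal: fluorescence, membrane potential probe.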
NPY-Y2 antag – antagonists of human neuropeptide Y receptor Y2; hit rate 0.99% among 140,000; P49146; AID 793; NPY-Y2 expressing cells, antagonist mode; inhibition, % at 2.7 µM;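 also: 0% = vehicle with agonist challenge and 100% = reference antagonist with challenge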
Target sequence (P49146 whole entry, looked up): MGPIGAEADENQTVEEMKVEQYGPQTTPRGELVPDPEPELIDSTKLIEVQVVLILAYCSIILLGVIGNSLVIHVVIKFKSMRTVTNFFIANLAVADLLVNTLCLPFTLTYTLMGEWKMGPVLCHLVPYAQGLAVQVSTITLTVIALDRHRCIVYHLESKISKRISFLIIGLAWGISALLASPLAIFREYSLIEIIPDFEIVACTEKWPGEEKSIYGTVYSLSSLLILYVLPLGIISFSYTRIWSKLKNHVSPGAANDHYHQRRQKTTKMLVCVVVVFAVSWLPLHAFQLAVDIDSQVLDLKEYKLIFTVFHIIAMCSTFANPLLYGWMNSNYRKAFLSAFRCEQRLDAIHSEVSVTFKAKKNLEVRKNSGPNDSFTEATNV
Rad51 HR inh – Rad51 (human) homologous recombination inhibition; inhibition, % at 10 µM; hit rate 0.085% among 200,000; Q06609; hRad51 DNA strand exchange, fluorescence dequenching; AID 1385;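 active = inhibition above 40% at the single screening dose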;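 also: 0% = DMSO control wells and 100% = blanks with heterologous ssDNA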
Target sequence (Q06609 whole entry, looked up): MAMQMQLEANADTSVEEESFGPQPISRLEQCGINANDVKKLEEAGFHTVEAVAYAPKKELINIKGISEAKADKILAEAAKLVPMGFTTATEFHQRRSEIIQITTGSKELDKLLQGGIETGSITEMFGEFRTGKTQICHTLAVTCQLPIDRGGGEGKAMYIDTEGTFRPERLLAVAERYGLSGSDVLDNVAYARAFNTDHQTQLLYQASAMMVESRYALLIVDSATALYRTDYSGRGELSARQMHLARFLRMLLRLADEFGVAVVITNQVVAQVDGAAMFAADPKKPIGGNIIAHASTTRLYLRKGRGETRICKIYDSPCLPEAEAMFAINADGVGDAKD
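Test system: preformed human Rad51 ssDNA filaments. Compound dosing: single dose, 10 µM final compound. Incubation: filaments 15 min 37 °C, then compound 30 min. Technique: FRET fluorescence dequenching, excitation 485 nm, emission 520 nm. Read-out basis: percent inhibition from fluorescence, normalised to plate control and blank means. Benchmarks: plate controls and plate blanks.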
NPY-Y1 PAM-ag – human NPY-Y1 potentiation or agonism, primary screen | P25929 | NPY-Y1 expressing cells, potentiator/agonist activation | activation, % at 3.6 µM | hit rate 0.37% among 220,000; in the data active = activation above about 33%, passing the limit was not always enough;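 also: cells stimulated with NPY at EC10 then isoproterenol at EC100; 0% = low agonist plus stimulus and 100% = saturating agonist plus stimulus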
NPY2 pot ag – potentiators or agonists of human neuropeptide Y receptor Y2; activation, % at 3.6 µM; P49146; cells expressing NPY-Y2, potentiator/agonist read-out; hit rate 0.45% among 220,000; AID 1359; in the data active = activation above about 27%;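 also: cells stimulated with NPY near EC25 plus isoproterenol at EC100; 0% = vehicle plus submaximal agonist and 100% = vehicle plus saturating agonist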
Measles CPE – protection of cells from measles virus; Measles virus-infected cells, CPE protection, absorbance; protection (pct of control), % at 4 µM; hit rate 1.5% among 140,000; in the data active = protection mostly above about 24%, no sharp cut-off; inactive = mostly below about 26%
NPY-Y1 ant conf – human NPY-Y1 antagonism, confirmation; inhibition, % at 3.6 µM; shares compounds with NPY-Y1 antag; hit rate 21% among 1,200; HEK293-CNG NPY-Y1, membrane potential fluorescence, cAMP; NPY challenge against isoproterenol-raised cAMP; in the data active = inhibition above about 20%;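 also: 0% = vehicle with agonist plus stimulus and 100% = stimulus alone without agonist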
NPY2 antag ctr – antagonizes human NPY-Y2, counter-screen to NPY-Y1 antagonists; shares compounds with NPY-Y1 antag; HEK293 NPY-Y2 CNG membrane potential fluorescence, antagonism; cells given NPY, then isoproterenol; inhibition, % at 3.6 µM; hit rate 28% among 1,200; AID 1255;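 also: 0% = DMSO with agonist challenge and 100% = reference antagonist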
Starred values were filed as active, the others as inactive. Rule as the data show it, unless noted: active = inhibition above about 17%; inactive = the rest.

What do the screens show for `Cc1ccc(NC(=S)N/N=C/c2ccc(OCCC(C)C)cc2)c(C)c1`?
NPY-Y1 antag: 21*; NPY-Y2 antag: 7; NPY-Y1 PAM-ag: -14; NPY2 pot ag: -11; Measles CPE: 6; NPY-Y1 ant conf: 11; NPY2 antag ctr: 7

Results for COc1ccccc1NC(=O)Cc1noc(CSc2cc(C)c3ccccc3n2)n1 ?
NPY-Y1 antag: 20*; NPY-Y2 antag: 13; Rad51 HR inh: 2; NPY-Y1 PAM-ag: -27; NPY2 pot ag: -18; Measles CPE: 5; NPY-Y1 ant conf: 9; NPY2 antag ctr: 7

What do the screens show for `COc1cc(/C=C/C(=O)NC(C)CCc2ccccc2)cc(OC)c1OC` (centres undefined)?
NPY-Y1 antag: 22*; NPY-Y2 antag: 5; NPY-Y1 PAM-ag: -18; NPY2 pot ag: -9; Measles CPE: 6; NPY-Y1 ant conf: 6; NPY2 antag ctr: 10

How did O=C1NC(=O)C(Cc2ccccc2)(c2cccnc2)N1 (centres undefined) do in these assays?
Rad51 HR inh: 19; NPY-Y1 PAM-ag: 19; NPY2 pot ag: -9

How did CCCCCC(O)(CCCCC)C(=O)NNc1ccccc1 do in these assays?
NPY-Y1 antag: 25*; NPY-Y2 antag: 10; Rad51 HR inh: -4; NPY-Y1 PAM-ag: 9; NPY2 pot ag: -2; Measles CPE: 6; NPY-Y1 ant conf: 11; NPY2 antag ctr: 5

How did COc1ccc(C2CC(=O)C(C(c3ccc(O)cc3)C3C(=O)CC(c4ccc(OC)cc4)CC3=O)C(=O)C2)cc1 (centres undefined) do in these assays?
Rad51 HR inh: -3; NPY-Y1 PAM-ag: -29; NPY2 pot ag: -43

Results for CC(NCC(O)COC1CCC(C(C)(C)C)CC1)c1ccccc1 (centres undefined) ?
NPY-Y1 antag: 18; Rad51 HR inh: 0; NPY-Y1 PAM-ag: -31; NPY2 pot ag: -23

Results for Cc1c(Cl)ccc2c(C(=O)NCCN3CCCCC3)cc(-c3ccccn3)nc12 ?
NPY-Y1 antag: 25*; Rad51 HR inh: 31; NPY-Y1 PAM-ag: -102; NPY2 pot ag: -63; NPY-Y1 ant conf: 20; NPY2 antag ctr: 29*

What do the screens show for `CCOC(=O)c1c(CSc2cccs2)n(C)c2cc(Br)c(O)c(CN(C)C)c12`?
NPY-Y1 antag: 59*; Rad51 HR inh: 0; NPY-Y1 PAM-ag: -60; NPY2 pot ag: -53; NPY-Y1 ant conf: 51*; NPY2 antag ctr: 48*

Results for CCc1ccc(CNCc2ccc(OCC(O)CN(C)Cc3ccccc3)cc2)nc1 (centres undefined) ?
NPY-Y1 antag: 26*; Rad51 HR inh: 13; NPY-Y1 PAM-ag: -7; NPY2 pot ag: -19; NPY-Y1 ant conf: 17; NPY2 antag ctr: 27*

How did CC(=O)Nc1nnc(COc2ccccc2)s1 do in these assays?
NPY-Y1 antag: 1; Rad51 HR inh: 0; NPY-Y1 PAM-ag: -8; NPY2 pot ag: -2

Results for Cn1cccc1/C=C1\SC(=S)N(NC(=O)c2ccc(F)cc2)C1=O ?
Rad51 HR inh: -79; NPY-Y1 PAM-ag: -31; NPY2 pot ag: -14

What do the screens show for `Cc1cccc(C)c1NC(=O)c1c(C)nn(-c2ccccc2)c1Cl`?
NPY-Y1 antag: 32*; NPY-Y2 antag: 2; Rad51 HR inh: 4; NPY-Y1 PAM-ag: -1; NPY2 pot ag: 11; Measles CPE: 7; NPY-Y1 ant conf: 5; NPY2 antag ctr: 2

How did Cc1ccc2nc(NC(=O)CNS(=O)(=O)c3ccc(Br)s3)sc2c1 do in these assays?
NPY-Y1 antag: 20*; NPY-Y2 antag: 13; Rad51 HR inh: 6; NPY-Y1 PAM-ag: -42; NPY2 pot ag: -19; Measles CPE: 17; NPY-Y1 ant conf: 7; NPY2 antag ctr: 11

How did N#Cc1nc(COc2ccccc2)oc1N1CCC(Cc2ccccc2)CC1 do in these assays?
NPY-Y1 antag: 32*; NPY-Y2 antag: 13; Rad51 HR inh: -4; NPY-Y1 PAM-ag: -72; NPY2 pot ag: -24; Measles CPE: 3; NPY-Y1 ant conf: 21*; NPY2 antag ctr: 21*

Results for CN(Cc1nc(-c2cnccn2)no1)Cc1cccc2ccccc12 ?
NPY-Y1 antag: 0; Rad51 HR inh: 10; NPY-Y1 PAM-ag: 3; NPY2 pot ag: 1

What do the screens show for `CC(C)NCC(O)COc1ccc(CC(N)=O)cc1` (centres undefined)?
NPY-Y1 antag: -1; NPY-Y2 antag: 2; Rad51 HR inh: -2; NPY-Y1 PAM-ag: 14; NPY2 pot ag: 15; Measles CPE: 18

How did COc1ccc(C(=O)C2CCCN(Cc3cnc(N4CCOCC4)s3)C2)c(OC)c1 (centres undefined) do in these assays?
NPY-Y1 antag: -2; Rad51 HR inh: 26; NPY-Y1 PAM-ag: -10; NPY2 pot ag: 11

How did COc1ccc(-c2cc(-c3n[nH]c(=S)n3-c3ccccc3Cl)[nH]n2)cc1 do in these assays?
NPY-Y1 antag: 42*; Rad51 HR inh: 22; NPY-Y1 PAM-ag: -32; NPY2 pot ag: -19; NPY-Y1 ant conf: 47*; NPY2 antag ctr: 73*

Results for CCC(C)(C(=O)NC1CCCCC1)N(Cc1cccs1)C(=O)c1ccccn1 (centres undefined) ?
NPY-Y1 antag: 22*; Rad51 HR inh: 6; NPY-Y1 PAM-ag: -5; NPY2 pot ag: 2; NPY-Y1 ant conf: 5; NPY2 antag ctr: 7

What do the screens show for `O=C(Cn1cnc2ccccc21)NCc1ccccc1`?
NPY-Y1 antag: 3; NPY-Y2 antag: 2; Rad51 HR inh: 1; NPY-Y1 PAM-ag: -7; NPY2 pot ag: -3; Measles CPE: 5

How did CCN(CC)C(=O)CSc1nc2c(sc(=S)n2-c2ccccc2)c(=O)[nH]1 do in these assays?
NPY-Y1 antag: -1; Rad51 HR inh: -7; NPY-Y1 PAM-ag: 19; NPY2 pot ag: 2

Results for CC(/C=N/n1c(COc2ccccc2)n[nH]c1=S)=C\c1ccccc1 ?
NPY-Y1 antag: 31*; NPY-Y2 antag: 11; Rad51 HR inh: 0; NPY-Y1 PAM-ag: -31; NPY2 pot ag: -30; Measles CPE: 7; NPY-Y1 ant conf: 6; NPY2 antag ctr: 7

How did CCOc1ccccc1CN1CCC(CO)(CCOc2ccccc2)CC1 do in these assays?
NPY-Y1 antag: 31*; Rad51 HR inh: -2; NPY-Y1 PAM-ag: -49; NPY2 pot ag: -32; NPY-Y1 ant conf: 14; NPY2 antag ctr: 17

Results for O=C(Nc1ccccc1)C1=C[C@@H](C2CCCCC2)C[C@@H](OCc2ccc(CO)cc2)O1 ?
NPY-Y1 antag: 4; Rad51 HR inh: 6; NPY-Y1 PAM-ag: -10; NPY2 pot ag: -10

Screening results as filed in PubChem.
